This note sets out measurements from paper PMC10985026 (Acta Pharmaceutica Sinica. B, 2023).

Where two headings read alike, the source gives them in different places.

The subject of assay [1] is 4T1 (breast cancer) cells. Briefly: MTT cytotoxicity assay, 4T1. The class given is cell-based, murine. The note with it: 48 h, read-out: IC50 4T1. (Tetrazolium assays rely on reduction of a dye to a coloured formazan, in cell work by metabolically active cells.)
In another assay the test system is B16F10 (melanoma) cells. Description: MTT cytotoxicity assay, B16F10. The class given is cell-based, murine. The conditions noted are these: read-out: IC50 B16F10. In outline:
(§1)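 Cells were cultured in DMEM/RPMI-1640/MEM with 10% FBS and 1% penicillin–streptomycin at 37 °C, 5% CO2; Renca medium also had 1 mmol/L sodium pyruvate and 2 mmol/L L-glutamine. Cells at about 50% confluence in 96-well plates were exposed to a concentration series for 48 h (DMSO vehicle). MTT was added for 4 h at 37 °C, formazan dissolved in DMSO, and absorbance read on a plate reader. Results are mean ± SD.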

Assay [2] relates to Renca (kidney cancer) cells. Description: MTT cytotoxicity assay, Renca. In kind it is cell-based, murine. The note with it: 48 h, read-out: IC50 Renca. The method, boiled down:
as §1

The subject of a further assay is HUVEC. Briefly: MTT cytotoxicity assay, HUVEC. The conditions noted are these: 48 h, read-out: IC50 HUVEC. The class given is cell-based, human. The method, boiled down: as §1
A further assay has as its system L-929. Description: MTT cytotoxicity assay, L-929. The class given is cell-based, murine. The conditions noted are these: read-out: IC50 L-929. The method, boiled down:
as §1

The next assay concerns NLRP3 inflammasome. Briefly: Western blot of NLRP3. The class given is cell-based, murine. The conditions noted are these: 4T1, 2 μmol/L, 24 h, compared to control group. The method, boiled down: (§2)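 4T1 cells at about 70% confluence in 6-well plates were treated 24 h with test compound or DMSO vehicle. Protein was extracted in RIPA buffer with PMSF and phosphatase inhibitors, immunoblotted, and detected by enhanced chemiluminescence imaging. Sam50/COX II blots: n = 3.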
(In general: Immunoblotting shows a protein as a band on a membrane.)

In a further assay the test system is 4T1 subcutaneous tumor. Briefly: Anti-tumor effect in vivo, 4T1 subcutaneous tumor model. Further details: species or system BALB/c mouse. The note with it: 4T1-bearing BALB/c mice, after 27 days. The method, boiled down:
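Subcutaneous 4T1 tumours were grown in female BALB/c mice (6–8 weeks, 18–20 g). At about 50 mm3 on day 7, mice were randomised to five groups: PBS, each parent drug alone, the parent drugs combined, or test compound. Dosing was i.v. every two days, with body weight and tumour volume measured regularly. Main organs and blood were collected at study end for safety assessment.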

The test system of the next assay is Sam50 and COX II. Description: Western blot of Sam50 and COX II. In kind it is cell-based, murine. The conditions noted are these: 4T1, 2 μmol/L, 24 h. The method, boiled down: as §2
Where [3] appears, read: MTT, mean ± SD of three experiments.
[4] abbreviates: MTT, 48 h, mean ± SD of three experiments.

What is called IC50 is the point on the concentration scale where inhibition reaches its midpoint. `CC(=O)Nc1ccc(O)cc1` [APAP, Acetaminophen]: the concentration for half-maximal inhibition (IC50) in assay [1] (Mus musculus) is above 100 µM; with B16F10 (melanoma) cells (Mus musculus, B16-F10, 48 h), above 100 µM; in assay [2] (Mus musculus, Renca), above 100 µM; in the assay with HUVEC (Homo sapiens, HUVEC), above 100 µM; in the assay on L-929 (Mus musculus, L929, 48 h), 73.3 ± 0.88 µM. Further, the “NLRP3 inflammasome expression upregulation” value in the assay with NLRP3 inflammasome is on record as “approximately 1.2 fold”. The “relative tumor volume versus PBS group” value with 4T1 subcutaneous tumor was “no significant difference”. Also, the “protein concentrations of Sam50 and COX II” value in the assay with Sam50 and COX II is given as “significantly downregulated”.

As to `O=C1[O][Pt]2([NH][C@@H]3CCCC[C@H]3[NH]2)[O]C1=O` [Oxa, Oxaliplatin], the IC50 in assay [1] (setting [3]) was 13.4 ± 0.66 µM; in the assay with B16F10 (melanoma) cells (setting [4]), 25.9 ± 0.96 µM; in assay [2] (setting [3]), above 100 µM; with HUVEC (setting [3]), 32.5 ± 2.01 µM; with L-929 (setting [4]) it was 44.6 ± 0.93 µM. Besides, the “relative tumor volume versus PBS group” value in the assay with 4T1 subcutaneous tumor is listed as “no significant difference”. The “protein concentrations of Sam50 and COX II” value in the assay with Sam50 and COX II was “no significant effect”.
